# In ChEMBL document CHEMBL2407075, “Sulphonamido-quinoxalines: search for anticancer agent” (Eur J Med Chem, 2013):
# Assays:
# Type in all cases: functional
# [1] = tested on: RXF 393; assay: Growth inhibition of human RXF393 cells assessed as cell growth at 10^-4 M after 48 hrs by sulforhodamine B assay; conditions: RXF 393, 48 h, read-out: Activity
# [2] = tested on: CAKI-1; assay: Growth inhibition of human CAKI-1 cells assessed as cell growth at 10^-4 M after 48 hrs by sulforhodamine B assay; conditions: CAKI-1, 48 h, read-out: Activity
# Outline: (§1)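 Five-dose NCI-60 run (0.01, 0.1, 1, 10 and 100 µM, as 10-fold dilutions from a DMSO stock made at 400× the top final level). Cells were grown in RPMI 1640 with 5% FBS and 2 mM glutamine and plated for 24 h. They were then exposed for 48 h at 37 °C and 5% CO2. TCA fixation was followed by SRB staining with A515 read-out. Percent growth was taken relative to time-zero and control plates.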
# [3] = tested on: OVCAR-4; assay: Growth inhibition of human OVCAR4 cells assessed as cell growth at 10^-4 M after 48 hrs by sulforhodamine B assay; conditions: OVCAR-4, 48 h, read-out: Activity
# [4] = tested on: SNB-75; assay: Growth inhibition of human SNB75 cells assessed as cell growth at 10^-4 M after 48 hrs by sulforhodamine B assay; conditions: SNB-75, 48 h, read-out: Activity
# [5] = tested on: NCI-H322M; assay: Growth inhibition of human NCI-H322M cells assessed as cell growth at 10^-4 M after 48 hrs by sulforhodamine B assay; conditions: read-out: Activity
# [6] = Growth inhibition of human EKVX cells assessed as cell growth at 10^-4 M after 48 hrs by sulforhodamine B assay; conditions: read-out: Activity; outline: as §1
# [7] = tested on: 786-0; assay: Growth inhibition of human 786-0 cells assessed as cell growth at 10^-5 M after 48 hrs by sulforhodamine B assay; conditions: 786-0, 48 h, read-out: Activity; outline: as §1
# [8] = tested on: SK-OV-3; assay: Growth inhibition of human SKOV3 cells assessed as cell growth at 10^-5 M after 48 hrs by sulforhodamine B assay; conditions: SK-OV-3, 48 h, read-out: Activity
# [9] = tested on: COLO 205; assay: Growth inhibition of human COLO205 cells assessed as cell growth at 10^-5 M after 48 hrs by sulforhodamine B assay; conditions: COLO 205, 48 h, read-out: Activity; outline: as §1
# [10] = tested on: HOP-92; assay: Growth inhibition of human HOP92 cells assessed as cell growth at 10^-5 M after 48 hrs by sulforhodamine B assay; conditions: HOP-92, 48 h, read-out: Activity
# Outline: (§2)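 Five-dose screen at NCI. Cells in RPMI 1640 with 5% FBS and 2 mM L-glutamine, seeded at 5000–40,000 cells/well and grown 24 h at 37 °C, 5% CO2 before dosing, with time-zero plates TCA-fixed. Drug diluted from DMSO stock to 0.01, 0.1, 1, 10 and 100 µM final, 48 h. Cells fixed with cold TCA (10% final), stained with 0.4% SRB and read at 515 nm. Percent growth from Tz, control and test absorbances; GI50, TGI and LC50 from dose-response curves.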
# [11] = tested on: RPMI-8226; assay: Growth inhibition of human RPMI8226 cells assessed as cell growth at 10^-5 M after 48 hrs by sulforhodamine B assay; conditions: RPMI-8226, 48 h, read-out: Activity
# [12] = tested on: A498; assay: Growth inhibition of human A498 cells assessed as cell growth at 10^-6 M after 48 hrs by sulforhodamine B assay; conditions: A498, 48 h, read-out: Activity; outline: as §1
# [13] = Growth inhibition of human NCI-ADR-RES cells assessed as cell growth at 10^-6 M after 48 hrs by sulforhodamine B assay; conditions: read-out: Activity
# [14] = tested on: SNB-75; assay: Growth inhibition of human SNB75 cells assessed as cell growth at 10^-6 M after 48 hrs by sulforhodamine B assay; conditions: SNB-75, 48 h, read-out: Activity
# [15] = tested on: COLO 205; assay: Growth inhibition of human COLO205 cells assessed as cell growth at 10^-6 M after 48 hrs by sulforhodamine B assay; conditions: COLO 205, 48 h, read-out: Activity; outline: as §1
# [16] = tested on: A549; assay: Growth inhibition of human A549/ATCC cells assessed as cell growth at 10^-6 M after 48 hrs by sulforhodamine B assay; conditions: A549, 48 h, read-out: Activity; outline: as §1
# [17] = tested on: MOLT-4; assay: Growth inhibition of human MOLT4 cells assessed as cell growth at 10^-6 M after 48 hrs by sulforhodamine B assay; conditions: MOLT-4, 48 h, read-out: Activity
# [18] = tested on: DU-145; assay: Growth inhibition of human DU145 cells assessed as cell growth at 10^-7 M after 48 hrs by sulforhodamine B assay; conditions: DU-145, 48 h, read-out: Activity; outline: as §1
# [19] = tested on: OVCAR-5; assay: Growth inhibition of human OVCAR5 cells assessed as cell growth at 10^-7 M after 48 hrs by sulforhodamine B assay; conditions: OVCAR-5, 48 h, read-out: Activity
# [20] = tested on: OVCAR-4; assay: Growth inhibition of human OVCAR4 cells assessed as cell growth at 10^-7 M after 48 hrs by sulforhodamine B assay; conditions: OVCAR-4, 48 h, read-out: Activity
# [21] = tested on: U-251; assay: Growth inhibition of human U251 cells assessed as cell growth at 10^-7 M after 48 hrs by sulforhodamine B assay; conditions: U-251, 48 h, read-out: Activity
# [22] = tested on: HOP-62; assay: Growth inhibition of human HOP62 cells assessed as cell growth at 10^-7 M after 48 hrs by sulforhodamine B assay; conditions: HOP-62, 48 h, read-out: Activity; outline: as §2
# [23] = tested on: A498; assay: Growth inhibition of human A498 cells assessed as cell growth at 10^-8 M after 48 hrs by sulforhodamine B assay; conditions: A498, 48 h, read-out: Activity; outline: as §1
# [24] = Growth inhibition of human NCI-ADR-RES cells assessed as cell growth at 10^-8 M after 48 hrs by sulforhodamine B assay; conditions: read-out: Activity
# [25] = tested on: UACC-62; assay: Growth inhibition of human UACC62 cells assessed as cell growth at 10^-8 M after 48 hrs by sulforhodamine B assay; conditions: UACC-62, 48 h, read-out: Activity
# [26] = tested on: SNB-75; assay: Growth inhibition of human SNB75 cells assessed as cell growth at 10^-8 M after 48 hrs by sulforhodamine B assay; conditions: SNB-75, 48 h, read-out: Activity
# [27] = tested on: HT-29; assay: Growth inhibition of human HT-29 cells assessed as cell growth at 10^-8 M after 48 hrs by sulforhodamine B assay; conditions: HT-29, 48 h, read-out: Activity; outline: as §2
# [28] = tested on: HOP-92; assay: Growth inhibition of human HOP92 cells assessed as cell growth at 10^-8 M after 48 hrs by sulforhodamine B assay; conditions: HOP-92, 48 h, read-out: Activity; outline: as §2
# [29] = Growth inhibition of human EKVX cells assessed as cell growth at 10^-8 M after 48 hrs by sulforhodamine B assay; conditions: read-out: Activity; outline: as §2
# [30] = tested on: UACC-62; assay: Growth inhibition of human UACC62 cells after 48 hrs by sulforhodamine B assay; conditions: UACC-62, 48 h, read-out: LC50 (the source's name)
# [31] = tested on: Malme-3M; assay: Growth inhibition of human MALME-3M cells after 48 hrs by sulforhodamine B assay; conditions: read-out: LC50 (the source's name)
# Outline: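 Adherent cells in RPMI 1640 with 5% FBS and 2 mM L-glutamine were plated at 5000–40,000 cells/well and grown 24 h. Five concentrations (0.01–100 µM, DMSO stock) were added for 48 h at 37 °C. Cells were fixed with cold TCA (10% final) and stained with SRB, read at 515 nm. GI50 came from log concentration–growth curves against time-zero and control plates.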
SMILES,growth at 100 µM [1],growth at 100 µM [2],growth at 100 µM [3],growth at 100 µM [4],growth at 100 µM [5],growth at 100 µM [6],growth at 10 µM [7],growth at 10 µM [8],growth at 10 µM [9],growth at 10 µM [10],growth at 10 µM [11],growth at 1 µM [12],growth at 1 µM [13],growth at 1 µM [14],growth at 1 µM [15],growth at 1 µM [16],growth at 1 µM [17],growth at 0.1 µM [18],growth at 0.1 µM [19],growth at 0.1 µM [20],also measured
O=S(=O)(Nc1ccc(Cl)cc1)c1ccc2nc(-c3ccccc3)c(-c3ccccc3)nc2c1,51%,65%,52%,46%,88%,65%,-45%,14%,-11%,-13%,-45%,65%,89%,69%,103%,87%,86%,99%,92%,90%,growth at 0.1 µM [21]: 94%; growth at 0.1 µM [22]: 100%; growth at 0.01 µM [23]: 75%; growth at 0.01 µM [24]: 99%; growth at 0.01 µM [25]: 95%; growth at 0.01 µM [26]: 75%; growth at 0.01 µM [27]: 100%; growth at 0.01 µM [28]: 96%; growth at 0.01 µM [29]: 97%; CC50 [30]: > 100 µM; CC50 [31]: > 100 µM
O=S(=O)(Nc1ccccn1)c1ccc2nc(-c3ccccc3)c(-c3ccccc3)nc2c1,38%,73%,21%,20%,65%,50%,-30%,11%,-73%,-18%,-48%,66%,84%,75%,94%,96%,80%,99%,93%,102%,growth at 0.1 µM [21]: 97%; growth at 0.1 µM [22]: 101%; growth at 0.01 µM [23]: 88%; growth at 0.01 µM [24]: 101%; growth at 0.01 µM [25]: 92%; growth at 0.01 µM [26]: 85%; growth at 0.01 µM [27]: 102%; growth at 0.01 µM [28]: 94%; growth at 0.01 µM [29]: 100%; CC50 [30]: > 100 µM; CC50 [31]: > 100 µM
